# Source: ChEMBL document CHEMBL4689842, “EUbOPEN Chemogenomics Library wave 1” (2021)
# How the values were obtained:
# HEK-293T = experiment: Multiplex assay against HEK293T; assay type: toxicity, cell-based; details: human;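 as to Population Tubulin-Different-Phenotype (%): share of the cells with healthy nuclei that show this phenotype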
# Summary of the method: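 Live cells were stained at seeding with Hoechst33342, BioTracker Green Microtubule Cytoskeleton Dye, MitoTracker Red and Annexin V Alexa Fluor 680. Following compound addition, they were imaged on a CQ1 microscope at 37°C and 5% CO2 and gated by CellPathfinder machine learning into Hoechst high-intensity objects or normal cells, with normal cells split into healthy, pyknosed or fragmented nuclei and pyknosed cells into mitotic or apoptotic. Tubulin, mitochondrial-mass and membrane-permeability phenotypes are per cents of healthy-nucleus cells.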
# Fibroblast = experiment: Incucyte cell viability with human fibroblast; assay type: toxicity, cell-based; details: 10 µM, compound concentration 10 uM; also: filed as whole numbers so only -1 and 0 and 1 occur
# [1] = 12 h, 1 µM, compound concentration 1 uM, replicate 1
# [2] = 12 h, 1 µM, compound concentration 1 uM, replicate 2
# [3] = 12 h, 10 µM, compound concentration 10 uM, replicate 1
# [4] = 12 h, 10 µM, compound concentration 10 uM, replicate 2
# [5] = 24 h, 1 µM, compound concentration 1 uM, replicate 1
# [6] = 24 h, 1 µM, compound concentration 1 uM, replicate 2
# [7] = 24 h, 10 µM, compound concentration 10 uM, replicate 1
# [8] = 24 h, 10 µM, compound concentration 10 uM, replicate 2
# [9] = 48 h, 1 µM, compound concentration 1 uM, replicate 1
# [10] = 48 h, 1 µM, compound concentration 1 uM, replicate 2
# [11] = 48 h, 10 µM, compound concentration 10 uM, replicate 1
# [12] = 48 h, 10 µM, compound concentration 10 uM, replicate 2
smiles,measurement,setting,value
CC(Cc1ccc(O)c(O)c1)C(C)Cc1ccc(O)c(O)c1 (stereo unspecified) [NORDIHYDROGUAIARETIC ACID],Population Apoptotic (%),HEK-293T; [1],42%
same,Population Fragmented Nuclei (%),HEK-293T; [1],12%
same,Population Healthy Nuclei (%),HEK-293T; [1],34%
same,Population Hoechst High Intensity Objects (%),HEK-293T; [1],16%
same,Population Mitochondria Different-Phenotype (%),HEK-293T; [1],81%
same,Population Mitotic Cells (%),HEK-293T; [1],57%
same,Population Normal (%),HEK-293T; [1],83%
same,Population Pyknosed Nuclei (%),HEK-293T; [1],52%
same,Population Tubulin-Different-Phenotype (%),HEK-293T; [1],6%
same,Total Cell Count,HEK-293T; [1],150
same,Population Apoptotic (%),HEK-293T; [2],8%
same,Population Fragmented Nuclei (%),HEK-293T; [2],6%
same,Population Healthy Nuclei (%),HEK-293T; [2],36%
same,Population Hoechst High Intensity Objects (%),HEK-293T; [2],5%
same,Population Membrane Permeable-Phenotype (%),HEK-293T; [2],2%
same,Population Mitochondria Different-Phenotype (%),HEK-293T; [2],28%
same,Population Mitotic Cells (%),HEK-293T; [2],91%
same,Population Normal (%),HEK-293T; [2],94%
same,Population Pyknosed Nuclei (%),HEK-293T; [2],57%
same,Population Tubulin-Different-Phenotype (%),HEK-293T; [2],11%
same,Total Cell Count,HEK-293T; [2],194
same,Population Apoptotic (%),HEK-293T; [3],33%
same,Population Fragmented Nuclei (%),HEK-293T; [3],12%
same,Population Healthy Nuclei (%),HEK-293T; [3],49%
same,Population Hoechst High Intensity Objects (%),HEK-293T; [3],15%
same,Population Membrane Permeable-Phenotype (%),HEK-293T; [3],3%
same,Population Mitochondria Different-Phenotype (%),HEK-293T; [3],71%
same,Population Mitotic Cells (%),HEK-293T; [3],66%
same,Population Normal (%),HEK-293T; [3],84%
same,Population Pyknosed Nuclei (%),HEK-293T; [3],37%
same,Population Tubulin-Different-Phenotype (%),HEK-293T; [3],2%
same,Total Cell Count,HEK-293T; [3],211
same,Population Apoptotic (%),HEK-293T; [4],11%
same,Population Fragmented Nuclei (%),HEK-293T; [4],6%
same,Population Healthy Nuclei (%),HEK-293T; [4],55%
same,Population Hoechst High Intensity Objects (%),HEK-293T; [4],4%
same,Population Membrane Permeable-Phenotype (%),HEK-293T; [4],1%
same,Population Mitochondria Different-Phenotype (%),HEK-293T; [4],14%
same,Population Mitotic Cells (%),HEK-293T; [4],88%
same,Population Normal (%),HEK-293T; [4],95%
same,Population Pyknosed Nuclei (%),HEK-293T; [4],38%
same,Population Tubulin-Different-Phenotype (%),HEK-293T; [4],0%
same,Total Cell Count,HEK-293T; [4],254
same,Population Apoptotic (%),HEK-293T; [5],35%
same,Population Fragmented Nuclei (%),HEK-293T; [5],12%
same,Population Healthy Nuclei (%),HEK-293T; [5],42%
same,Population Hoechst High Intensity Objects (%),HEK-293T; [5],12%
same,Population Membrane Permeable-Phenotype (%),HEK-293T; [5],1%
same,Population Mitochondria Different-Phenotype (%),HEK-293T; [5],46%
same,Population Mitotic Cells (%),HEK-293T; [5],64%
same,Population Normal (%),HEK-293T; [5],87%
same,Population Pyknosed Nuclei (%),HEK-293T; [5],45%
same,Population Tubulin-Different-Phenotype (%),HEK-293T; [5],15%
same,Total Cell Count,HEK-293T; [5],156
same,Population Apoptotic (%),HEK-293T; [6],18%
same,Population Fragmented Nuclei (%),HEK-293T; [6],5%
same,Population Healthy Nuclei (%),HEK-293T; [6],48%
same,Population Hoechst High Intensity Objects (%),HEK-293T; [6],3%
same,Population Membrane Permeable-Phenotype (%),HEK-293T; [6],6%
same,Population Mitochondria Different-Phenotype (%),HEK-293T; [6],11%
same,Population Mitotic Cells (%),HEK-293T; [6],81%
same,Population Normal (%),HEK-293T; [6],96%
same,Population Pyknosed Nuclei (%),HEK-293T; [6],46%
same,Population Tubulin-Different-Phenotype (%),HEK-293T; [6],12%
same,Total Cell Count,HEK-293T; [6],212
same,Population Apoptotic (%),HEK-293T; [7],27%
same,Population Fragmented Nuclei (%),HEK-293T; [7],17%
same,Population Healthy Nuclei (%),HEK-293T; [7],39%
same,Population Hoechst High Intensity Objects (%),HEK-293T; [7],7%
same,Population Membrane Permeable-Phenotype (%),HEK-293T; [7],0%
same,Population Mitochondria Different-Phenotype (%),HEK-293T; [7],50%
same,Population Mitotic Cells (%),HEK-293T; [7],72%
same,Population Normal (%),HEK-293T; [7],92%
same,Population Pyknosed Nuclei (%),HEK-293T; [7],42%
same,Population Tubulin-Different-Phenotype (%),HEK-293T; [7],7%
same,Total Cell Count,HEK-293T; [7],192
same,Population Apoptotic (%),HEK-293T; [8],16%
same,Population Fragmented Nuclei (%),HEK-293T; [8],8%
same,Population Healthy Nuclei (%),HEK-293T; [8],58%
same,Population Hoechst High Intensity Objects (%),HEK-293T; [8],3%
same,Population Membrane Permeable-Phenotype (%),HEK-293T; [8],1%
same,Population Mitochondria Different-Phenotype (%),HEK-293T; [8],4%
same,Population Mitotic Cells (%),HEK-293T; [8],83%
same,Population Normal (%),HEK-293T; [8],96%
same,Population Pyknosed Nuclei (%),HEK-293T; [8],32%
same,Population Tubulin-Different-Phenotype (%),HEK-293T; [8],1%
same,Total Cell Count,HEK-293T; [8],255
same,Population Apoptotic (%),HEK-293T; [9],21%
same,Population Fragmented Nuclei (%),HEK-293T; [9],11%
same,Population Healthy Nuclei (%),HEK-293T; [9],68%
same,Population Hoechst High Intensity Objects (%),HEK-293T; [9],8%
same,Population Membrane Permeable-Phenotype (%),HEK-293T; [9],5%
same,Population Mitochondria Different-Phenotype (%),HEK-293T; [9],19%
same,Population Mitotic Cells (%),HEK-293T; [9],78%
same,Population Normal (%),HEK-293T; [9],91%
same,Population Pyknosed Nuclei (%),HEK-293T; [9],20%
same,Population Tubulin-Different-Phenotype (%),HEK-293T; [9],14%
same,Total Cell Count,HEK-293T; [9],223
same,Population Apoptotic (%),HEK-293T; [10],14%
same,Population Fragmented Nuclei (%),HEK-293T; [10],7%
same,Population Healthy Nuclei (%),HEK-293T; [10],69%
same,Population Hoechst High Intensity Objects (%),HEK-293T; [10],5%
same,Population Membrane Permeable-Phenotype (%),HEK-293T; [10],7%
same,Population Mitochondria Different-Phenotype (%),HEK-293T; [10],1%
same,Population Mitotic Cells (%),HEK-293T; [10],85%
same,Population Normal (%),HEK-293T; [10],94%
same,Population Pyknosed Nuclei (%),HEK-293T; [10],23%
same,Population Tubulin-Different-Phenotype (%),HEK-293T; [10],16%
same,Total Cell Count,HEK-293T; [10],312
same,Population Apoptotic (%),HEK-293T; [11],21%
same,Population Fragmented Nuclei (%),HEK-293T; [11],21%
same,Population Healthy Nuclei (%),HEK-293T; [11],50%
same,Population Hoechst High Intensity Objects (%),HEK-293T; [11],11%
same,Population Membrane Permeable-Phenotype (%),HEK-293T; [11],7%
same,Population Mitochondria Different-Phenotype (%),HEK-293T; [11],5%
same,Population Mitotic Cells (%),HEK-293T; [11],78%
same,Population Normal (%),HEK-293T; [11],88%
same,Population Pyknosed Nuclei (%),HEK-293T; [11],28%
same,Population Tubulin-Different-Phenotype (%),HEK-293T; [11],3%
same,Total Cell Count,HEK-293T; [11],187
same,Population Apoptotic (%),HEK-293T; [12],14%
same,Population Fragmented Nuclei (%),HEK-293T; [12],7%
same,Population Healthy Nuclei (%),HEK-293T; [12],67%
same,Population Hoechst High Intensity Objects (%),HEK-293T; [12],4%
same,Population Membrane Permeable-Phenotype (%),HEK-293T; [12],5%
same,Population Mitochondria Different-Phenotype (%),HEK-293T; [12],1%
same,Population Mitotic Cells (%),HEK-293T; [12],85%
same,Population Normal (%),HEK-293T; [12],95%
same,Population Pyknosed Nuclei (%),HEK-293T; [12],25%
same,Population Tubulin-Different-Phenotype (%),HEK-293T; [12],1%
same,Total Cell Count,HEK-293T; [12],280
same,Growth Rate,"Fibroblast; 0 h, replicate number 1, timepoint 0 hours",0
same,Growth Rate,"Fibroblast; 6 h, replicate number 1, timepoint 6 hours",0
same,Growth Rate,"Fibroblast; 12 h, replicate number 1, timepoint 12 hours",0
same,Growth Rate,"Fibroblast; 18 h, replicate number 1, timepoint 18 hours",0
same,Growth Rate,"Fibroblast; 24 h, replicate number 1, timepoint 24 hours",0
